This passage reports logP, Ki and Ratio Ki results from ChEMBL document CHEMBL3392971, “Design and synthesis of protein kinase C epsilon selective diacylglycerol lactones (DAG-lactones)” (Eur J Med Chem, 2015).

Data set [1] in a line: Lipophilicity, log P of the compound. The class given is physicochemical. The following applies: octanol/water.
In data set [2] the target is T1, Protein kinase C epsilon type (Homo sapiens, UniProt Q02156).
T1 sequence (Q02156 whole entry): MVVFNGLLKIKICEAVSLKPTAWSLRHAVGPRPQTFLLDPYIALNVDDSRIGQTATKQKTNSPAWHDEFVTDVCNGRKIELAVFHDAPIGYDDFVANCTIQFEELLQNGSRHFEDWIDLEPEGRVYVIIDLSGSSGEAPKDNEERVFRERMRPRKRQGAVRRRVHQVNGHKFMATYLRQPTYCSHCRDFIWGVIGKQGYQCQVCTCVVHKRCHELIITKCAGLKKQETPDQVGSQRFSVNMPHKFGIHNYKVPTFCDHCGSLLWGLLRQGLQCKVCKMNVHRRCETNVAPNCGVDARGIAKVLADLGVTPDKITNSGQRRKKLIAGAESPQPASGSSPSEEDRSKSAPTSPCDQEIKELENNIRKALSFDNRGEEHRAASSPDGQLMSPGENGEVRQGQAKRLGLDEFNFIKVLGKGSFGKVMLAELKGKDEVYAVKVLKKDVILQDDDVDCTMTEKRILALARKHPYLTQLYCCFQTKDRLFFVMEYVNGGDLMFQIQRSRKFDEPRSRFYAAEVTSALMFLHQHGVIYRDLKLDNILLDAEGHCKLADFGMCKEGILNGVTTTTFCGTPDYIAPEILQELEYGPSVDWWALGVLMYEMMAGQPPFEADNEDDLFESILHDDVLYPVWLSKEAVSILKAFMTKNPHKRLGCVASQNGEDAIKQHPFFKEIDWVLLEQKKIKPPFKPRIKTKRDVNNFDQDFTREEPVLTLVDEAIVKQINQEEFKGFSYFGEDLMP
Put plainly: Displacement of [20-3H] phorbol 12, 13-dibutylate from recombinant PKCepsilon (unknown origin) in presence of nuclear membrane mimetic lipid mixture. The class given is cell membranes.

Data set [3] concerns the target T1, Protein kinase C epsilon type. The data set can be described thus: Displacement of [20-3H] phorbol 12, 13-dibutylate from recombinant PKCepsilon (unknown origin) in presence of 100 ug/ml 100% phosphatidylserine.
Data set [4] addresses T2, Protein kinase C alpha type (Homo sapiens, UniProt P17252). The data set can be described thus: Displacement of [20-3H] phorbol 12, 13-dibutylate from recombinant PKCalpha (unknown origin) in presence of nuclear membrane mimetic lipid mixture. The data set is classed as cell membranes.
Data set [5] is filed under the species Homo sapiens. The data set can be described thus: Selectivity index, ratio of Ki for recombinant PKCalpha (unknown origin) in presence of 100 ug/ml 100% phosphatidylserine to Ki for recombinant PKCepsilon (unknown origin) in presence of 100 ug/ml 100% phosphatidylserine.
Data set [6] concerns the target T2, Protein kinase C alpha type. Put plainly: Displacement of [20-3H] phorbol 12, 13-dibutylate from recombinant PKCalpha (unknown origin) in presence of 100 ug/ml 100% phosphatidylserine.
The species named for data set [7] is Homo sapiens. Put plainly: Selectivity index, ratio of Ki for recombinant PKCalpha (unknown origin) in presence of nuclear membrane mimetic lipid mixture to Ki for recombinant PKCepsilon (unknown origin) in presence of nuclear membrane mimetic lipid mixture. The data set is classed as cell membranes. In short, it runs like this: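 Ki values for recombinant PKC-alpha and PKC-epsilon were each measured by competition with [20-3H]PDBu in the nuclear-membrane-mimetic lipid mix (POPC/POPE/POPS/POPI/cholesterol 61:21:4:7:6). The ratio is PKC-alpha Ki divided by PKC-epsilon Ki.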

As usually defined, the logP is a log measure of how a compound divides between an organic and an aqueous phase. By Ki is commonly meant a dissociation constant, usually derived from enzyme kinetics or from competition with a known ligand. As for `CCCCCCCCC#CCCCCCCCC(=O)OCC1(CO)C/C(=C/CC(C)C)C(=O)O1` (configuration not stated), in data set [1] (read-out: logP), the logP turned out to be 8.01. Further, the Ki in data set [2] is 34.6 nM; in data set [3], 7.12 nM; in data set [4] it was 38.7 nM; in data set [6] it was 12.6 nM. Further, the Ratio Ki in the data set filed under Homo sapiens [5] came to 1.8; in the data set listed under Homo sapiens [7], 1.1.
With `CC(C)CC(C/C=C1\CC(CO)(COC(=O)C(C)(C)C)OC1=O)CC(C)C` (configuration not stated), the Ki is 1.43 nM in data set [2], 1.03 nM in data set [3], 46 nM in data set [4] and 8.3 nM in data set [6]. In addition, the Ratio Ki worked out at 8.1 in the data set filed under Homo sapiens [5] and 32.2 in the data set listed under Homo sapiens [7].
As for `CCCCCC1OC1CC1OC1CCCCCCCC(=O)OCC1(CO)C/C(=C/CC(C)C)C(=O)O1` (configuration not stated), the logP in data set [1] (read-out: logP) stood at 5.69. Moreover, the Ki in data set [2] came to 63 nM; in data set [3], 16.3 nM; in data set [4], 103 nM; in data set [6], 16.5 nM. Further, the results for the Ratio Ki in the data set filed under Homo sapiens [5] and in the data set filed under Homo sapiens [7] were 1 and 1.6, respectively.
Take `CCCCCC1CC1CC1CC1CCCCCCCC(=O)OCC1(CO)C/C(=C/CC(C)C)C(=O)O1` (configuration not stated): the logP in data set [1] is 9.19. For the same compound, the Ki turned out to be 30.7 nM in data set [2], 9.8 nM in data set [3], 44 nM in data set [4] and 15.4 nM in data set [6]. In addition, the Ratio Ki in the data set filed under Homo sapiens [5] was 1.6; in the data set filed under Homo sapiens [7] it was 1.4.
As for `CCCCCC1CC1CC1CC1CCCCCCCC(=O)OCC1(CO)C/C(=C\CC(C)C)C(=O)O1` (configuration not stated), in data set [1], the logP turned out to be 9.19. Moreover, the Ki in data set [2] was found to be 19.8 nM; in data set [3], 5.5 nM; in data set [4], 60 nM; in data set [6], 10.2 nM. Moreover, the results for the Ratio Ki in the data set listed under Homo sapiens [5] and in the data set filed under Homo sapiens [7] were 1.9 and 3, respectively.
With `CC(C)C/C=C1/CC(CO)(COC(=O)CC(CC(C)C)CC(C)C)OC1=O` (configuration not stated), in data set [1] (read-out: logP), the logP was determined as 5.06. In addition, the Ki turned out to be 15.6 nM in data set [2], 2.37 nM in data set [3], 57 nM in data set [4] and 4.74 nM in data set [6]. The values for the Ratio Ki in the data set listed under Homo sapiens [5] and in the data set filed under Homo sapiens [7] were 2 and 3.6, respectively.
In turn, `CCCCCC1CC1CC1CC1CCCCCCC/C=C1\CC(CO)(COC(=O)C(C)(C)C)OC1=O` (configuration not stated) returned a logP in data set [1] of 9.15. The Ki came to 41 nM in data set [2], 8.3 nM in data set [3], 110 nM in data set [4] and 26.7 nM in data set [6]. Also, the Ratio Ki in the data set listed under Homo sapiens [5] worked out at 3.2; in the data set filed under Homo sapiens [7] it was 2.7.
Consider `CCCCC/C=C\C/C=C\CCCCCCC/C=C1\CC(CO)(COC(=O)C(C)(C)C)OC1=O` (configuration not stated), for which the logP in data set [1] (read-out: logP) was determined as 8.25. Moreover, the Ki in data set [2] was 5.2 nM; in data set [3], 4.1 nM; in data set [4], 25.7 nM; in data set [6] it was 8.26 nM. For the same compound, the Ratio Ki in the data set listed under Homo sapiens [5] came out at 2; in the data set listed under Homo sapiens [7] it was 4.9.
For the compound `CCCCCC=CCC=CCCCCCCCC(=O)OCC1(CO)C/C(=C\CC(C)C)C(=O)O1` (configuration not stated), the logP in data set [1] (read-out: logP) came out at 8.29. Further, the inhibition constant Ki stood at 13.1 nM in data set [2], 2.14 nM in data set [3], 24.7 nM in data set [4] and 4.33 nM in data set [6]. The Ratio Ki in the data set listed under Homo sapiens [5] worked out at 2; in the data set filed under Homo sapiens [7] it was 1.9.
Take `CC(C)C/C=C1\CC(CO)(COC(=O)CC(CC(C)C)CC(C)C)OC1=O` (configuration not stated): the logP in data set [1] (read-out: logP) turned out to be 5.06. The Ki was 3 nM in data set [2], 1.21 nM in data set [3], 15.4 nM in data set [4] and 2.78 nM in data set [6]. The Ratio Ki is 2.3 in the data set listed under Homo sapiens [5] and 5.1 in the data set filed under Homo sapiens [7].
As to `CCCCCCCCC#CCCCCCCCC(=O)OCC1(CO)C/C(=C\CC(C)C)C(=O)O1` (configuration not stated), in data set [1] (read-out: logP), the logP is 8.01. Besides, the Ki in data set [2] amounted to 9.1 nM; in data set [3], 4.79 nM; in data set [4], 43.8 nM; in data set [6], 8.7 nM. Further, the Ratio Ki in the data set filed under Homo sapiens [5] is 1.8; in the data set listed under Homo sapiens [7] it was 4.8.
Consider `CCCCCC=CCC=CCCCCCCCC(=O)OCC1(CO)C/C(=C/CC(C)C)C(=O)O1` (configuration not stated), for which the log partition coefficient (logP) in data set [1] (read-out: logP) was 8.29. The inhibitory constant (Ki) worked out at 19.5 nM in data set [2], 12.2 nM in data set [3], 26.2 nM in data set [4] and 7.05 nM in data set [6]. The figures for the Ratio Ki in the data set filed under Homo sapiens [5] and in the data set listed under Homo sapiens [7] were 0.6 and 1.3, respectively.
`CCCCCCC#CC#CCCCCCCCC(=O)OCC1(CO)C/C(=C/CC(C)C)C(=O)O1` (configuration not stated): the logP in data set [1] (read-out: logP) came out at 7.82. For the same compound, the Ki worked out at 40.3 nM in data set [2], 13.4 nM in data set [3], 44.8 nM in data set [4] and 9.8 nM in data set [6]. The Ratio Ki amounted to 0.7 in the data set listed under Homo sapiens [5] and 1.1 in the data set filed under Homo sapiens [7].
For the compound `CCCCC/C=C\C/C=C\CCCCCCC/C=C1/CC(CO)(COC(=O)C(C)(C)C)OC1=O` (configuration not stated), in data set [1] (read-out: logP), the logP came to 8.25. The Ki in data set [2] turned out to be 9.6 nM; in data set [3], 5.06 nM; in data set [4], 31.1 nM; in data set [6], 7.2 nM. Moreover, the Ratio Ki in the data set listed under Homo sapiens [5] was 1.4; in the data set listed under Homo sapiens [7], 3.2.
As for `CCCCCCCCCCCCCCCCCC(=O)OCC1(CO)C/C(=C\CC(C)C)C(=O)O1` (configuration not stated), the lipophilicity (logP) in data set [1] (read-out: logP) was found to be 8.72. Also, the Ki came out at 47 nM in data set [2], 11.4 nM in data set [3], 99 nM in data set [4] and 30.8 nM in data set [6]. Besides, the Ratio Ki in the data set listed under Homo sapiens [5] turned out to be 2.7; in the data set listed under Homo sapiens [7], 2.1.
With `CCCCCCC#CC#CCCCCCCCC(=O)OCC1(CO)C/C(=C\CC(C)C)C(=O)O1` (configuration not stated), in data set [1] (read-out: logP), the logP was determined as 7.82. Also, the Ki came to 12.8 nM in data set [2], 5.24 nM in data set [3], 60.8 nM in data set [4] and 8.31 nM in data set [6]. Besides, the Ratio Ki worked out at 1.6 in the data set filed under Homo sapiens [5] and 4.8 in the data set filed under Homo sapiens [7].
As for `CCCCCC1OC1CC1OC1CCCCCCCC(=O)OCC1(CO)C/C(=C\CC(C)C)C(=O)O1` (configuration not stated), in data set [1] (read-out: logP), the log partition coefficient (logP) was found to be 5.69. Further, the Ki amounted to 16.9 nM in data set [2], 7.46 nM in data set [3], 116 nM in data set [4] and 13.2 nM in data set [6]. Further, the results for the Ratio Ki in the data set listed under Homo sapiens [5] and in the data set filed under Homo sapiens [7] were 1.8 and 6.9, respectively.
`CCCCCC1CC1CC1CC1CCCCCCC/C=C1/CC(CO)(COC(=O)C(C)(C)C)OC1=O` (configuration not stated): the logP in data set [1] amounted to 9.15. The Ki in data set [2] turned out to be 58.8 nM; in data set [3], 15.2 nM; in data set [4], 73 nM; in data set [6], 33.1 nM. The Ratio Ki came to 2.2 in the data set listed under Homo sapiens [5] and 1.2 in the data set filed under Homo sapiens [7].
As for `CCCCCCCCCCCCCCCCCC(=O)OCC1(CO)C/C(=C/CC(C)C)C(=O)O1` (configuration not stated), the log partition coefficient (logP) in data set [1] (read-out: logP) is 8.72. The Ki in data set [2] amounted to 34 nM; in data set [3], 19.3 nM; in data set [4], 106 nM; in data set [6], 43.9 nM. Besides, the Ratio Ki in the data set listed under Homo sapiens [5] was determined as 2.3; in the data set listed under Homo sapiens [7], 3.1.
